For 35 compounds, Activity, inhibition and IC50 results are on record in ChEMBL document CHEMBL1138071, “Design and synthesis of noncompetitive metabotropic glutamate receptor subtype 5 antagonists” (Bioorg Med Chem Lett, 2006).

Active and inactive are the calls of the source. The calls are words filed in the database; no cut-off is given here.

One may read the inhibition as the percentage by which the read-out fell short of the control. The low end stands for little suppression, the high end for strong suppression. In general, IC50 refers to the concentration that inhibits the measured activity by half.

The target of assay [1] is Metabotropic glutamate receptor 5 (Rattus norvegicus) (UniProt P31424). The assay is described as follows: Inhibition of [3H]MPEP binding to mGluR5 in rat brain membrane at 100 uM. The assay is classed as cell membranes.
Assay [2] shares this target. Particulars: Brain, Membrane, 10 uM.
For assay [3], the target named is Metabotropic glutamate receptor 5 (Rattus norvegicus, UniProt P31424). The assay is described as follows: Inhibition of [3H]MPEP binding to mGluR5 in rat brain membrane. The assay is classed as cell membranes. In outline: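 Rat brain membranes spun twice at 30,000g for 10 min, resuspended in ice-cold 50 mM Tris–HCl pH 7.0 with 1% BSA. Displacement by 10 drug concentrations run three times. Incubated 2.5 h at 4 °C to steady state, then filtered over PEI-presoaked glass-fibre filters.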

Assay [4] has as its target Metabotropic glutamate receptor 5 (Homo sapiens, UniProt P41594). The assay is described as follows: Antagonist activity against mGluR5 expressed in CHO cells assessed as inhibition of agonist-induced phosphoinositide hydrolysis. It counts as functional, cell-based.

Chain of Metabotropic glutamate receptor 5 (Rattus norvegicus) (P31424 21-1203 limits assumed): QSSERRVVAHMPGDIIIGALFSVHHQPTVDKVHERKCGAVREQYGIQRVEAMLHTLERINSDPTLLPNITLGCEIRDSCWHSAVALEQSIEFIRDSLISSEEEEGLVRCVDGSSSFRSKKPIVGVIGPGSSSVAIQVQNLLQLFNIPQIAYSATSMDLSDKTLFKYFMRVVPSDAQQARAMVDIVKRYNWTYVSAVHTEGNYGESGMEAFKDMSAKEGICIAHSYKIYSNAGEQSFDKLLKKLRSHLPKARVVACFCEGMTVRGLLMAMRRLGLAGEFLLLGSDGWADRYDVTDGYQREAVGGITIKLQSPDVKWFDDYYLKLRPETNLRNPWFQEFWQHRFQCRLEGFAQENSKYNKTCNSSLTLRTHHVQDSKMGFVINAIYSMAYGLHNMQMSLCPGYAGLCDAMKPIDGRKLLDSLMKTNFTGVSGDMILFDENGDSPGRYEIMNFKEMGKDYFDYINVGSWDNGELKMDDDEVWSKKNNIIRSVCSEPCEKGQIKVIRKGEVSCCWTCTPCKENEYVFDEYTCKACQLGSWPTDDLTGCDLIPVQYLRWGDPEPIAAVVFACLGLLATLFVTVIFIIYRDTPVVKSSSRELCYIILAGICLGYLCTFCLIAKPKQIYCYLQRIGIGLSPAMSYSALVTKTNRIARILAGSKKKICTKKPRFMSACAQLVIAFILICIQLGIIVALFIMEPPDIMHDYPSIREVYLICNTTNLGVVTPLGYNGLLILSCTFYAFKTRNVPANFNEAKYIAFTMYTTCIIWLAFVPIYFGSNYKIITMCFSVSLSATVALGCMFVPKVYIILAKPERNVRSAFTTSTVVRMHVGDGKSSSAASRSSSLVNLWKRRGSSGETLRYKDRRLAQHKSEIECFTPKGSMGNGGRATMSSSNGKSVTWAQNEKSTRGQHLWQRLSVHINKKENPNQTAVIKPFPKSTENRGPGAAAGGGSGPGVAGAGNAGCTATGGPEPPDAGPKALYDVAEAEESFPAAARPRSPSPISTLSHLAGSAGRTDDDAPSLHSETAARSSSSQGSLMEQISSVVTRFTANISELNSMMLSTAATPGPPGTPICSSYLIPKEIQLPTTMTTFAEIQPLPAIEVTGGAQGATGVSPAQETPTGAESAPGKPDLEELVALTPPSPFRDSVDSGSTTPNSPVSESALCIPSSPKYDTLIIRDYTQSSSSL
Chain of Metabotropic glutamate receptor 5 (Homo sapiens, UniProt P41594) (P41594 whole entry): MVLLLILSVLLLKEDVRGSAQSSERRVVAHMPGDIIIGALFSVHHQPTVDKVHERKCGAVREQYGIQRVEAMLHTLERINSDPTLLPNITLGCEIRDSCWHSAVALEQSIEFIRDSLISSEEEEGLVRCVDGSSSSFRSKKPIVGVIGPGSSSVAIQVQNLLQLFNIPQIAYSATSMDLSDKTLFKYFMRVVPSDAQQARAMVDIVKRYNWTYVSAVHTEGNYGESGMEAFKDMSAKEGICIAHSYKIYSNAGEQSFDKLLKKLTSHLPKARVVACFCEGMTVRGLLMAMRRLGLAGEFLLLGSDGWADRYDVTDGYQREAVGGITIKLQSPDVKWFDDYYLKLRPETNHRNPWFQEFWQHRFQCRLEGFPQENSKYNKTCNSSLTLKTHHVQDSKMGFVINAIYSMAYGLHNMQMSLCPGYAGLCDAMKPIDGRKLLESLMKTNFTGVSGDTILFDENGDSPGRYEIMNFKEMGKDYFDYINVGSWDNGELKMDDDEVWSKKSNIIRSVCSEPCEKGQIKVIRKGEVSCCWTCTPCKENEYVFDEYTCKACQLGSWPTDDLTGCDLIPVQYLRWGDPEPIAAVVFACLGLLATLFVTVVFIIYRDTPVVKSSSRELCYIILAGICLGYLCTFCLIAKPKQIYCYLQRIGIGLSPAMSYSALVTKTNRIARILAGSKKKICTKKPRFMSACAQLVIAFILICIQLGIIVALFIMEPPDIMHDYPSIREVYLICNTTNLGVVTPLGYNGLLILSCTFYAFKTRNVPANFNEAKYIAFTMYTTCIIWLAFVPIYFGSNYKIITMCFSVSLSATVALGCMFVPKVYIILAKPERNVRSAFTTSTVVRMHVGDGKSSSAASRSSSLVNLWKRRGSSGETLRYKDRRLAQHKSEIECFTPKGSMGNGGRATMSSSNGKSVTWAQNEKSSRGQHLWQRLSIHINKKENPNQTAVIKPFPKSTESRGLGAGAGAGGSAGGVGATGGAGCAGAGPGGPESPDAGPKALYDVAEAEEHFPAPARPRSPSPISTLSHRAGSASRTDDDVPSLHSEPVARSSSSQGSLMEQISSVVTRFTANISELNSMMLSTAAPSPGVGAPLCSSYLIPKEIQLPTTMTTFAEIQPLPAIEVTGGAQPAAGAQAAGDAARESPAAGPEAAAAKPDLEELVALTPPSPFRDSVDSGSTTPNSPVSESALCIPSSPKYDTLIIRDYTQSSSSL
Chain of Metabotropic glutamate receptor 5 (Rattus norvegicus, UniProt P31424) (P31424 whole entry): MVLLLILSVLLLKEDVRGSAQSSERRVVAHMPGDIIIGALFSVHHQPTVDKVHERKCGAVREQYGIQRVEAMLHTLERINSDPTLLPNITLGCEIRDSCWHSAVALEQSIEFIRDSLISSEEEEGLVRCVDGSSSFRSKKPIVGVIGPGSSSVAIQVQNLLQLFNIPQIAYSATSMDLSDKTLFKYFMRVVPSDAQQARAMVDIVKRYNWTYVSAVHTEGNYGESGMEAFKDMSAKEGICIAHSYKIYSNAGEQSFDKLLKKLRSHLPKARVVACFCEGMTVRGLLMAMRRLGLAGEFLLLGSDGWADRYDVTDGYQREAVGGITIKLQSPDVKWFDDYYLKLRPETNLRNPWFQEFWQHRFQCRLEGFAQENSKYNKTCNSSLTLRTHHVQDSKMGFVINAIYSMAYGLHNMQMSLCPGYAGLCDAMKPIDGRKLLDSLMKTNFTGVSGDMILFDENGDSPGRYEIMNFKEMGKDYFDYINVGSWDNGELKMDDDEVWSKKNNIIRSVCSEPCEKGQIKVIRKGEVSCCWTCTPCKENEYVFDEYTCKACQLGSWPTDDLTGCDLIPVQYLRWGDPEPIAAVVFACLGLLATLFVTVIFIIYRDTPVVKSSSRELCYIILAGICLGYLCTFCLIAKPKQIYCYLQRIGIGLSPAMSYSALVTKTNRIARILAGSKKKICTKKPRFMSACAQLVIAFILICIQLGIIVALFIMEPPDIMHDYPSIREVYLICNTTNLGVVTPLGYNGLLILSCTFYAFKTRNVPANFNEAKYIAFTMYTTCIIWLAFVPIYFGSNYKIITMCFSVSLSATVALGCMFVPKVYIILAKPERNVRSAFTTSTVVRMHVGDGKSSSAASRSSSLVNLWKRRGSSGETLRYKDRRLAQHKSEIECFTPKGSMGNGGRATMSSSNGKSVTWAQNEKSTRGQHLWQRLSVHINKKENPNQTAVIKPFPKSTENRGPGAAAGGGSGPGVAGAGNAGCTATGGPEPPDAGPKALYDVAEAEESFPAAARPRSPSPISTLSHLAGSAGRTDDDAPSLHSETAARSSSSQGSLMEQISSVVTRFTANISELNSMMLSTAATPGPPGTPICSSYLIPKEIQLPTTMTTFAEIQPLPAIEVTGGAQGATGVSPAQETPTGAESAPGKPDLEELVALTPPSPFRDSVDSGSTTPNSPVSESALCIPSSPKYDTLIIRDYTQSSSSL

Turning to `Cc1cccc(NC(=O)c2cccc(S(C)(=O)=O)c2)n1`, the outcome in assay [1] was inactive.

Take `Cc1cccc(CNc2ccccc2)n1`: the outcome in assay [1] was inactive.

As to `Cc1cccc(NC(=O)c2cccc(Cl)c2)n1`, the inhibition in assay [2] was 66%. This compound also registered an IC50 in assay [3] of 1.73 µM.

Regarding `Cc1cccc(NC(=O)c2cccc(I)c2)n1`, the IC50 in assay [4] amounted to 10.8 µM; in assay [3], 1.08 µM.

With `Cc1ccc(O)c(/N=N/c2ccccc2)n1`, the IC50 in assay [3] turned out to be 1.17 µM.

`Cc1cccc(NC(=O)c2cccc(-c3ccccc3)c2)n1`: the 50% inhibitory concentration (IC50) came out at 18.3 µM in assay [4] and 7.3 µM in assay [3].

`O=C(Nc1ccccn1)c1ccccc1` came in with an IC50 in assay [3] of 95.4 µM.

In assay [3], `Cc1cccc(NC(=O)c2cccc(OCCc3ccccc3)c2)n1` displayed an IC50 of 23.6 µM.

In the case of `Cc1cccc(NC(=O)c2cccc(/C=C/c3ccccc3)c2)n1`, in assay [1], the outcome was inactive.

On to `Cc1cccc(NC(=O)c2ccc3ccccc3c2)n1`, for which the outcome in assay [1] was inactive.

Consider `Cc1csc(NC(=O)c2cccnc2)n1`, for which the result in assay [1] was inactive.

Take `Cc1cccc(NC(=O)c2cccc3ccccc23)n1`: the 50% inhibitory concentration (IC50) in assay [3] turned out to be 62.8 µM.

With `Cc1cccc(NC(=O)C2CCCN(C)C2)n1` (centres undefined), the outcome in assay [1] was inactive.

For the compound `Cc1cccc(NC(=O)c2cccnc2)n1`, the outcome in assay [1] was inactive.

`Cc1ccc(S(=O)(=O)N2CCCC(C(=O)Nc3cccc(C)n3)C2)cc1` (centres undefined): in assay [1], the inhibition was found to be 31%.

With `O=C(Nc1cccc(Cl)n1)c1cccc(Cl)c1`, the values for the IC50 in assay [4] and in assay [3] were 12.7 µM and 1.53 µM, respectively.

On to `Cc1cccc(NC(=O)c2ccccc2Cl)n1`, for which the outcome in assay [1] was inactive.

Regarding `Cc1cccc(NC(=O)c2ccccc2)n1`, the IC50 in assay [3] worked out at 35 µM.

As to `Cc1cccc(NC(=O)c2cccc(Br)c2)n1`, the concentration for half-maximal inhibition (IC50) in assay [4] came out at 5.48 µM; in assay [3], 0.65 µM.

Consider `Cc1cccc(C(=O)Nc2cccc(C)n2)c1`, for which the IC50 in assay [4] worked out at 5.9 µM; in assay [3] it was 1.84 µM.

Consider `Cc1cccc(NC(=O)C2CCCN(Cc3ccccc3)C2)n1` (centres undefined), for which the inhibition in assay [1] came to 14%.

For the compound `Cc1csc(NC(=O)c2cccc(Cl)c2)n1`, the IC50 in assay [4] is 15 µM; in assay [3] it was 5.49 µM.

For `Cc1cccc(NCc2ccccc2)n1`, the result in assay [1] was inactive.

`Cc1csc(NC(=O)c2ccccc2)n1` yielded a 50% inhibitory concentration (IC50) in assay [3] of 65 µM.

Turning to `Cc1cccc(NC(=O)C2CCCN(Cc3cccc(Cl)c3)C2)n1` (centres undefined), the inhibition in assay [1] is 31%.

`Cc1cccc(NC(=O)c2cccc(Oc3ccccc3)c2)n1` came in with an IC50 in assay [3] of 57 µM.

On to `Cc1cccc(NC(=O)c2ccc(Cl)cc2)n1`, for which the outcome in assay [1] was inactive.

In assay [3], `COc1cccc(C(=O)Nc2nc(C)cs2)c1` returned an IC50 of 9.1 µM.

For the compound `Cc1cccc(NC(=O)c2cccc(C#N)c2)n1`, the IC50 in assay [4] amounted to 5.33 µM; in assay [3] it was 0.33 µM.

With `Cc1cccc(/C=C/c2ccccc2)n1`, in assay [3], the IC50 stood at 1.08 µM.

As to `Cc1cccc(NC(=O)c2cccc(C(F)(F)F)c2)n1`, the IC50 in assay [3] was 18.7 µM.

For `Cc1ccc(S(=O)(=O)Nc2cccc(C)n2)cc1`, the outcome in assay [1] was inactive.

`Cc1cccc(NC(=O)c2cccc(OS(C)(=O)=O)c2)n1` showed an IC50 in assay [3] of 83.6 µM.

For `COc1cccc(C(=O)Nc2cccc(C)n2)c1`, the 50% inhibitory concentration (IC50) in assay [4] is 46 µM; in assay [3], 9.76 µM.

As to `Cc1cccc(NC(=O)c2cccc(OCc3ccccc3)c2)n1`, in assay [3], the 50% inhibitory concentration (IC50) turned out to be 33 µM.
